FN deposit inh = fibronectin deposition inhibition; 350,000 compounds, 0.086% hits; inhibition, % at 12.6 µM; AH1F fibroblasts, Alexa488-fibronectin deposition fluorescence, overnight; AID 743247;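 active = mean inhibition across replicates of 30% or more, regardless of how many single replicates reach that level; inconclusive = mean under 30% yet at least half of replicates reach 30%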
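Assay system: AH1F fibroblasts / Quantity: 10000 cells per well / Medium: DMEM plus 2% serum, read in PBS / Reagent: labelled fibronectin 24 nM / Dosing: single dose, pinned / Times: 1 h cell attachment, overnight exposure to compound and label / Signal: fluorescence, ex 485 nm, em 525 nm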
PAX8 inh HTS = lowers PAX8-driven luciferase in RMG-I cells; RMG-I TPO-luciferase reporter, SteadyGlo, 24 h; inhibition, % at 12.6 µM; 360,000 compounds, 1.2% hits; AID 652154;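 active = mean replicate inhibition at least 60% with every replicate also reaching 60%; inconclusive = only one of the two criteria is met; inactive = mean below 60% and not all replicates reaching 60%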;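 note: luciferase light reporting Pax8 driven TPO promoter activity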
HIV Env fusion = HIV envelope-mediated fusion inhibition; 360,000 compounds, 1.1% hits; AID 651610; inhibition, % at 12.3 µM; HeLa-JRFL Env/CEM21 cell fusion, luciferase;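 active = mean replicate inhibition score of at least 50 and every replicate individually at or above 50; inconclusive = only one of the two criteria met; inactive = mean below 50 and not all replicates reaching 50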
AF4-AF9 inh = inhibitors of human MLL-AF4/AF9 interaction; P42568; AlphaScreen, biotin-AF4 peptide binding to FLAG-AF9; 350,000 compounds, 0.47% hits; AID 651704; inhibition, % at 10 µM;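 active = every replicate reaching a set inhibition limit, whatever the replicate mean, cut at about 25% in these data; inconclusive = mean inhibition reaches that limit but some replicates miss it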
Target sequence (P42568 whole entry, looked up): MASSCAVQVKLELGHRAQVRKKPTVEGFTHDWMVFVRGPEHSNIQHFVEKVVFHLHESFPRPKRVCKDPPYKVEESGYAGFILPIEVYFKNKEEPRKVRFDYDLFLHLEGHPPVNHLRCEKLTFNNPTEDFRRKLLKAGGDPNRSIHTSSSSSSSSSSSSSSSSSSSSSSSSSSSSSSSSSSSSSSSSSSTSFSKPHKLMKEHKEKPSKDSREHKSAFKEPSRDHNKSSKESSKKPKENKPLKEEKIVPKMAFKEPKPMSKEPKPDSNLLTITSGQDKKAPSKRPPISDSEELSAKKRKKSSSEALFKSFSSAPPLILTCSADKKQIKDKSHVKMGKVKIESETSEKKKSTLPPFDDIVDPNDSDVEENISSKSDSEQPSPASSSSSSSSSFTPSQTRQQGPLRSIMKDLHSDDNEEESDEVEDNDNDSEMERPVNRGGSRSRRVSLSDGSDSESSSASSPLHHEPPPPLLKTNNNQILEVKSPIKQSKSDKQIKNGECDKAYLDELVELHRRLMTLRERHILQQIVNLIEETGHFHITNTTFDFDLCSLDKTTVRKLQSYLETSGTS
EWS-Fli block = blocks EWS/Fli oncoprotein-driven transcription | A673 NR0B1-luciferase reporter, viability-normalised | inhibition, % at 12.6 µM | 350,000 compounds, 0.67% hits;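 active = mean inhibition of at least 50% after viability correction, with every replicate also passing that limit; inconclusive = mean reaches 50% but only one of two replicates passes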;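 note: firefly luciferase signal divided by Alamar Blue viability fluorescence both relative to DMSO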
Glyco luc inh = N-linked glycosylation inhibition; D54 ERlucT glycosylation luciferase reporter, 24 h; percent of 100 nM tunicamycin response; reporter increase, % at 12.5 µM; 360,000 compounds, 0.23% hits; AID 588692;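 active = mean luciferase reporter signal, scaled so untreated is 0 and the glycosylation-blocking control 100, at or above a set limit in every replicate; inconclusive = mean reaches the limit but not every replicate does; inactive = mean below the limit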;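 note: luciferase carries N-glycosylation sites so blocking glycosylation raises the light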
Each line names hits and unclear results; the compound was inactive in the other large screens; ! = not active in a repeat; [ ] = another dose, or the depositor's remark. Compounds with a hit are over-represented: about 2.5% of the library has one in this group of screens.

COc1ccc(CN2CCCCCC2)cc1	none
C[C@@H]1CN([C@@H](C)CO)C(=O)c2cccc(NC(=O)Nc3ccc(F)cc3)c2O[C@H]1CN(C)S(=O)(=O)c1ccc(Cl)cc1	none (no result: HIV Env fusion, Glyco luc inh)
COc1ccc(-c2cc(=O)n(-c3nc4ccccc4[nH]3)[nH]2)cc1	HIV Env fusion 66, Glyco luc inh inconclusive (no result: FN deposit inh, PAX8 inh HTS, AF4-AF9 inh, EWS-Fli block)
O=C(NCC[C@H]1CC[C@@H](NS(=O)(=O)Cc2ccccc2)[C@@H](CO)O1)C1CCOCC1	none (no result: FN deposit inh, Glyco luc inh)
Cc1ccc([N+](=O)[O-])cc1NC(=O)c1ccc2c(c1)OCO2	none
COc1ccc(-c2cc(C)no2)cc1S(=O)(=O)Nc1cccc(C)c1	none
COc1ccc(C(=O)Nc2ccc3c(c2)OC[C@H](C)N(C)C[C@H](C)[C@@H](OC)CN(C)C3=O)cc1	none (no result: HIV Env fusion, EWS-Fli block, Glyco luc inh)
C[C@@H]1CN([C@@H](C)CO)C(=O)c2cc(NC(=O)CCC(F)(F)F)ccc2O[C@@H]1CN(C)S(=O)(=O)c1ccccc1	none (no result: FN deposit inh, HIV Env fusion, Glyco luc inh)
C=CC(=O)Nc1ccc(N(C)c2ccnc(Nc3ccc(N4CCN(C)CC4)cc3)n2)cc1	PAX8 inh HTS inconclusive, AF4-AF9 inh 60
CCN1CCN(Cc2ccc(NC(=O)c3cc(NC(=O)c4cnn(-c5ccccc5)c4N)cc(OC)c3)cc2C(F)(F)F)CC1	EWS-Fli block 61
CCCC#Cc1ccc([C@H]2[C@H](C#N)N(S(=O)(=O)c3cccc(F)c3)[C@H]2CO)cc1	none (no result: Glyco luc inh)
CC(C)C[C@@H]1CN(CCCC[C@H]2CNC(=O)C(=O)N2CCC2CCCCC2)C(=O)C(=O)N1Cc1ccccc1	none (no result: Glyco luc inh)
Nc1ccc2ccc(NS(=O)(=O)N3CCCCC3)cc2c1	EWS-Fli block 55.9 (no result: Glyco luc inh)
C[C@H](CO)N1C[C@H](C)[C@@H](CN(C)Cc2ccc3c(c2)OCO3)Oc2ccc(NC(=O)Cc3ccccc3)cc2C1=O	none (no result: FN deposit inh, EWS-Fli block, Glyco luc inh)
CC[C@@H](CC1CCCCC1)C(=O)N(Cc1ccccc1)c1ccccc1	HIV Env fusion 60
COC(=O)c1ccc(CSc2n[nH]c(C)n2)o1	PAX8 inh HTS 78 (no result: HIV Env fusion)
CC(C)n1c(NCCc2ccccc2)nc2c1c(=O)n(C)c(=O)n2C	HIV Env fusion 109.9 (no result: AF4-AF9 inh, EWS-Fli block)
CN1C(=O)c2cc(NC(=O)C3CCCC3)ccc2OC[C@@H]2O[C@H](CC(=O)NCCc3ccncc3)CC[C@H]21	none (no result: HIV Env fusion, Glyco luc inh)
CCCC(=O)Nc1ccc2c(c1)C(=O)N(C)C[C@@H](OC)[C@H](C)CN(CC1CCOCC1)[C@H](C)CO2	none (no result: PAX8 inh HTS, HIV Env fusion, AF4-AF9 inh, Glyco luc inh)
C[C@@H]1CCCCO[C@@H](CN(C)CC2CCCCC2)[C@H](C)CN([C@H](C)CO)C(=O)c2cc(NC(=O)Nc3ccc(C(F)(F)F)cc3)ccc2O1	EWS-Fli block 76 (no result: Glyco luc inh)
C[C@@H]1CN([C@H](C)CO)C(=O)c2c(c3ccccc3n2C)-c2ccccc2CO[C@@H]1CN(C)C(=O)Cc1ccccc1	none (no result: Glyco luc inh)
NC(=O)CC(NC(=O)Cc1ccc(Br)cc1)c1ccc(N2CCC(Br)CC2)c([N+](=O)[O-])c1 (stereo not given)	HIV Env fusion 63
CC1CCC(C(C)C)C(OC(=O)Cn2c(-c3ccccc3)[n+](C)c3ccccc32)C1 (stereo not given)	PAX8 inh HTS 81.3, HIV Env fusion 69.0
CNc1cncc(-c2ccc(O)cc2)n1	none
CC(=O)Nc1ccc(/C=N/Nc2nc3ccccc3[nH]2)cc1	none
CCOC(=O)c1ccc(NC2c3ncccc3C(=O)N2Cc2ccc(F)cc2)cc1 (stereo not given)	HIV Env fusion 93 (no result: PAX8 inh HTS, AF4-AF9 inh, EWS-Fli block)
CCNC(=O)Nc1ccc2c(c1)C(=O)N(C)[C@H]1CC[C@H](CC(=O)NCC3CC3)O[C@H]1CO2	none (no result: AF4-AF9 inh, Glyco luc inh)
COc1ccc(N=Nc2cc(C)c(O)c(CN3CCCCC3)c2)cc1	AF4-AF9 inh 54
CC(C)C(=O)NC(c1cccc([N+](=O)[O-])c1)c1c(O)ccc2ccccc12 (stereo not given)	none
CCN1CCN(Cc2ccc(NC(=O)c3ccc(C)c(NC(=O)c4ccc5n[nH]nc5c4)c3)cc2C(F)(F)F)CC1	none
C[C@H](NC(=O)C[C@@H]1C[C@H]2c3cc(N(C)C)ccc3O[C@H]2[C@@H](CO)O1)c1ccccc1	none (no result: FN deposit inh, Glyco luc inh)
Cc1nn(-c2ccccc2)c(Cl)c1CN(C(=O)CCl)c1cccc2ccccc12	PAX8 inh HTS 111
C[C@@H]1CCCCO[C@@H](CN(C)CC2CCCCC2)[C@@H](C)CN([C@@H](C)CO)C(=O)c2cc(NC(=O)Nc3ccc(C(F)(F)F)cc3)ccc2O1	PAX8 inh HTS 100, EWS-Fli block 65 (no result: Glyco luc inh)
O=C(C[C@H]1CC[C@H]2[C@@H](COC[C@H](O)CN2C(=O)Nc2ccc(Cl)c(Cl)c2)O1)NCc1ccc(Cl)cc1	PAX8 inh HTS 70 (no result: HIV Env fusion, Glyco luc inh)
COc1ccc(S(=O)(=O)N2c3ccccc3OCC2C(C)(C)C)cc1 (stereo not given)	EWS-Fli block 58
COCCNC(=O)C/C(C)=N/NC(=O)C(=O)NC1CCCCC1	PAX8 inh HTS 101
COc1ccc(/C=N/Nc2nccnc2Cl)c(OC)c1	none (no result: FN deposit inh)
C[C@H]1CN([C@@H](C)CO)C(=O)c2ccccc2-c2ccccc2CO[C@@H]1CN(C)C(=O)CCC(F)(F)F	HIV Env fusion 57[16.7 µM] (no result: AF4-AF9 inh, Glyco luc inh)
O=C(CN1CCOCC1)N1CCCCN2[C@H](C1)[C@H](c1ccc(C#Cc3ccccc3F)cc1)[C@@H]2CO	none (no result: FN deposit inh, HIV Env fusion, Glyco luc inh)
NC(=O)c1ccsc1NC(=O)c1ccc([N+](=O)[O-])o1	PAX8 inh HTS 89.4, EWS-Fli block 58.0
COc1cccc(CN2CCN(C(=O)c3ccc(-c4ccccc4)cc3)CC2)c1OC	FN deposit inh 32
CC[C@@H](C(=O)[C@@H](C)[C@@H](O)[C@H](C)[C@@H]1O[C@@H]([C@@H](CC)C(=O)O)CC[C@@H]1C)[C@H]1O[C@]2(C=C[C@@H](O)[C@]3(CC[C@@](C)([C@H]4CC[C@](O)(CC)[C@H](C)O4)O3)O2)[C@H](C)C[C@@H]1C	PAX8 inh HTS 108.8
C[C@@H]1CN([C@H](C)CO)C(=O)c2cc(NC(=O)Nc3ccc(C(F)(F)F)cc3)ccc2O[C@@H](C)CCCCO[C@@H]1CN(C)Cc1ccc2c(c1)OCO2	PAX8 inh HTS 89 (no result: Glyco luc inh)
O=C(Nc1ccc(F)cc1)N1CC(=O)N2[C@H](C1)[C@H](c1ccc(C#Cc3ccc(F)cc3)cc1)[C@@H]2CO	PAX8 inh HTS 68 (no result: HIV Env fusion, Glyco luc inh)
COc1ccccc1S(=O)(=O)N[C@@H]1CC[C@@H](CCNC(=O)C2CC2)O[C@@H]1CO	none (no result: Glyco luc inh)
C[C@@H]1CCCCO[C@H](CN(C)CC2CCCCC2)[C@@H](C)CN([C@H](C)CO)C(=O)c2cc(NC(=O)Nc3ccc(C(F)(F)F)cc3)ccc2O1	none (no result: Glyco luc inh)
C[C@@H]1CCCCO[C@@H](CN(C)Cc2ccc3c(c2)OCO3)[C@@H](C)CN([C@@H](C)CO)C(=O)c2cc(NS(C)(=O)=O)ccc2O1	none (no result: FN deposit inh, Glyco luc inh)
C[C@H]1CN([C@@H](C)CO)C(=O)Cc2cc(NC(=O)C3CC3)ccc2O[C@@H]1CN(C)Cc1ccc(-c2ccccc2)cc1	PAX8 inh HTS 103 (no result: FN deposit inh, Glyco luc inh)
CC1(C)CC(=O)C2=C(C1)Oc1ncn(Cc3ccco3)c(=N)c1C2c1ccccc1 (stereo not given)	none (no result: FN deposit inh, PAX8 inh HTS, HIV Env fusion, AF4-AF9 inh, EWS-Fli block)
